In ChEMBL document CHEMBL1156144, “Biaryl ethers as novel non-nucleoside reverse transcriptase inhibitors with improved potency against key mutant viruses” (J Med Chem, 2009):

Experiments:
[1] = system: Human immunodeficiency virus; test: Antiviral activity against HIV with reverse transcriptase K103N/Y181C double mutant infected in human MT2 cells assessed as inhibition of viral replication measuring p24 level after 3 days in presence of 10% fetal bovine serum; format: functional; conditions: Human immunodeficiency virus 1, MT2, Serum, 72 h; read-out: CIC95
Outline: (§1)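 Multiple-cycle replication (Spread) assay in MT2 cells with H9IIIB-background mutant virus. Cells were infected overnight at moi ≈ 0.01 without compound, washed, then cultured 3 days across a range of compound concentrations in medium with 10% FBS. p24 was measured in supernatants. CIC95 is the lowest concentration inhibiting replication by ≥95%, reported as the geometric mean of ≥2 determinations.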

[2] = Volume of distribution in Sprague-Dawley rat at 2 mg/kg, iv; format: ADME, organism-based; parameters: dose 2 mg/kg, route intravenous; conditions: in vivo
Rattus norvegicus = test: AUC in Sprague-Dawley rat at 2 mg/kg, iv; format: ADME, organism-based, Plasma; parameters: dose 2 mg/kg, route intravenous; conditions: in vivo
[3] = system: Human immunodeficiency virus; test: Antiviral activity against wild type HIV H9-3B infected in human MT2 cells assessed as inhibition of viral replication measuring p24 level after 3 days in presence of 50% normal human serum; format: functional; conditions: Human immunodeficiency virus 1, H9-3B, 72 h, read-out: CIC95
Outline: (§2)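 Multiple-cycle spread assay in MT2 cells with wild-type H9IIIB virus. Cells were infected overnight at moi ≈ 0.01 without compound, washed, then cultured 3 days across varying compound concentrations in RPMI 1640 with 10% FBS or 50% NHS. p24 was measured in supernatants. CIC95 is the lowest concentration inhibiting replication ≥95%, as the geometric mean of ≥2 determinations.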

[4] = system: Human immunodeficiency virus; test: Antiviral activity against HIV with reverse transcriptase K103N mutant infected in human MT2 cells assessed as inhibition of viral replication measuring p24 level after 3 days in presence of 10% fetal bovine serum; format: functional; conditions: Human immunodeficiency virus 1, MT2, Serum, 72 h; read-out: CIC95; outline: as §1
[5] = Inhibition of RNA-dependent DNA polymerase activity of wild type HIV reverse transcriptase assessed as BrdU incorporation by standard ECL assay; parameters: species or system Human immunodeficiency virus
Outline: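 Purified recombinant wild-type RT polymerase activity was measured using a 500-nt heteropolymeric RNA template and a biotinylated DNA primer. BrdU incorporation was detected with a ruthenylated anti-BrdU antibody by electrochemiluminescence. Ki is the geometric mean of at least two determinations, each within 25% of the mean.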

[6] = Clearance in Sprague-Dawley rat at 2 mg/kg, iv; format: ADME, organism-based; parameters: dose 2 mg/kg, route intravenous; conditions: in vivo
[7] = system: Human immunodeficiency virus; test: Antiviral activity against HIV with reverse transcriptase Y181C mutant infected in human MT2 cells assessed as inhibition of viral replication measuring p24 level after 3 days in presence of 10% fetal bovine serum; format: functional; conditions: Human immunodeficiency virus 1, MT2, Serum, 72 h; read-out: CIC95; outline: as §1
[8] = system: Human immunodeficiency virus; test: Antiviral activity against wild type HIV H9-3B infected in human MT2 cells assessed as inhibition of viral replication measuring p24 level after 3 days in presence of 10% fetal bovine serum; format: functional; conditions: Human immunodeficiency virus 1, MT2, Serum; read-out: CIC95; outline: as §2
[9] = Half life in Sprague-Dawley rat at 2 mg/kg, iv; format: ADME, organism-based; parameters: dose 2 mg/kg, route intravenous; conditions: in vivo
[10] = biological target: Human immunodeficiency virus type 1 reverse transcriptase (Human immunodeficiency virus 1, UniProt Q72547, K103N); test: Inhibition of RNA-dependent DNA polymerase activity of recombinant HIV reverse transcriptase K103N mutant assessed as BrdU incorporation by standard ECL assay
[11] = system: Human immunodeficiency virus; test: Antiviral activity against HIV with reverse transcriptase L100I mutant assessed as inhibition of viral replication relative to wild type; format: functional
[12] = system: Human immunodeficiency virus; test: Antiviral activity against HIV with reverse transcriptase V106A/G190A/F227L mutant assessed as inhibition of viral replication relative to wild type; format: functional
[13] = system: Human immunodeficiency virus; test: Antiviral activity against HIV with reverse transcriptase V106A/G190A/F227L mutant assessed as inhibition of viral replication; format: functional, organism-based; conditions: Human immunodeficiency virus 1
[14] = system: Human immunodeficiency virus; test: Antiviral activity against HIV with reverse transcriptase K101E/G190A double mutant assessed as inhibition of viral replication; format: functional, organism-based; conditions: Human immunodeficiency virus 1
[15] = system: Human immunodeficiency virus; test: Antiviral activity against HIV with reverse transcriptase K103N/P225H double mutant assessed as inhibition of viral replication relative to wild type; format: functional
[16] = system: Human immunodeficiency virus; test: Antiviral activity against HIV with reverse transcriptase K101E/Y181C/G190A mutant assessed as inhibition of viral replication; format: functional, organism-based; conditions: Human immunodeficiency virus 1
[17] = system: Human immunodeficiency virus; test: Antiviral activity against HIV with reverse transcriptase K103N/Y181C/G190A mutant assessed as inhibition of viral replication relative to wild type; format: functional
[18] = system: Human immunodeficiency virus; test: Antiviral activity against HIV with reverse transcriptase G190S mutant assessed as inhibition of viral replication; format: functional, organism-based; conditions: Human immunodeficiency virus 1
[19] = system: Human immunodeficiency virus; test: Antiviral activity against HIV with reverse transcriptase K103N/Y181C double mutant assessed as inhibition of viral replication; format: functional, organism-based; conditions: Human immunodeficiency virus 1
[20] = system: Human immunodeficiency virus; test: Antiviral activity against HIV with reverse transcriptase MDRC4 mutant assessed as inhibition of viral replication; format: functional, organism-based; conditions: Human immunodeficiency virus 1
[21] = system: Human immunodeficiency virus; test: Antiviral activity against HIV with reverse transcriptase K103N/P225H double mutant assessed as inhibition of viral replication; format: functional, organism-based; conditions: Human immunodeficiency virus 1
[22] = system: Human immunodeficiency virus; test: Antiviral activity against HIV with reverse transcriptase K101E/Y181C/G190A mutant assessed as inhibition of viral replication relative to wild type; format: functional
[23] = system: Human immunodeficiency virus; test: Antiviral activity against HIV with reverse transcriptase L100I/K103N double mutant assessed as inhibition of viral replication relative to wild type; format: functional
[24] = system: Human immunodeficiency virus; test: Antiviral activity against HIV with reverse transcriptase K103N/Y181C double mutant assessed as inhibition of viral replication relative to wild type; format: functional
[25] = system: Human immunodeficiency virus; test: Antiviral activity against HIV with reverse transcriptase MDRC4 mutant assessed as inhibition of viral replication relative to wild type; format: functional
[26] = system: Human immunodeficiency virus; test: Antiviral activity against HIV with reverse transcriptase Y188L mutant assessed as inhibition of viral replication; format: functional, organism-based; conditions: Human immunodeficiency virus 1
[27] = system: Human immunodeficiency virus; test: Antiviral activity against HIV with reverse transcriptase Y181C/G190A double mutant assessed as inhibition of viral replication; format: functional, organism-based; conditions: Human immunodeficiency virus 1
[28] = system: Human immunodeficiency virus; test: Antiviral activity against HIV with reverse transcriptase K103N/Y181C/G190A mutant assessed as inhibition of viral replication; format: functional, organism-based; conditions: Human immunodeficiency virus 1
[29] = system: Human immunodeficiency virus; test: Antiviral activity against HIV with reverse transcriptase K103N mutant assessed as inhibition of viral replication relative to wild type; format: functional
[30] = system: Human immunodeficiency virus; test: Antiviral activity against HIV with reverse transcriptase Y181C/G190A double mutant assessed as inhibition of viral replication relative to wild type; format: functional
[31] = system: Human immunodeficiency virus; test: Antiviral activity against HIV with reverse transcriptase K101E/G190A double mutant assessed as inhibition of viral replication relative to wild type; format: functional
[32] = system: Human immunodeficiency virus; test: Antiviral activity against HIV with reverse transcriptase Y181C mutant assessed as inhibition of viral replication relative to wild type; format: functional
[33] = system: Human immunodeficiency virus; test: Antiviral activity against HIV with reverse transcriptase Y188L mutant assessed as inhibition of viral replication relative to wild type; format: functional
[34] = system: Human immunodeficiency virus; test: Antiviral activity against HIV with reverse transcriptase K103N/G190A double mutant assessed as inhibition of viral replication; format: functional, organism-based; conditions: Human immunodeficiency virus 1
[35] = system: Human immunodeficiency virus; test: Antiviral activity against HIV with reverse transcriptase G190A mutant assessed as inhibition of viral replication; format: functional, organism-based; conditions: Human immunodeficiency virus 1
[36] = system: Human immunodeficiency virus; test: Antiviral activity against HIV with reverse transcriptase K103N mutant assessed as inhibition of viral replication; format: functional, organism-based; conditions: Human immunodeficiency virus 1
[37] = system: Human immunodeficiency virus; test: Antiviral activity against HIV with reverse transcriptase L100I/K103N double mutant assessed as inhibition of viral replication; format: functional, organism-based; conditions: Human immunodeficiency virus 1
[38] = system: Human immunodeficiency virus; test: Antiviral activity against HIV with reverse transcriptase G190S mutant assessed as inhibition of viral replication relative to wild type; format: functional
[39] = system: Human immunodeficiency virus; test: Antiviral activity against HIV with reverse transcriptase G190A mutant assessed as inhibition of viral replication relative to wild type; format: functional
[40] = system: Human immunodeficiency virus; test: Antiviral activity against HIV with reverse transcriptase Y181C mutant assessed as inhibition of viral replication; format: functional, organism-based; conditions: Human immunodeficiency virus 1
[41] = system: Human immunodeficiency virus; test: Antiviral activity against HIV with reverse transcriptase K103N/G190A double mutant assessed as inhibition of viral replication relative to wild type; format: functional
[42] = system: Human immunodeficiency virus; test: Antiviral activity against HIV with reverse transcriptase CNDO mutant assessed as inhibition of viral replication; format: functional, organism-based; conditions: Human immunodeficiency virus 1
[43] = system: Human immunodeficiency virus; test: Antiviral activity against HIV with reverse transcriptase CNDO mutant assessed as inhibition of viral replication relative to wild type; format: functional
[44] = system: Human immunodeficiency virus; test: Antiviral activity against HIV with reverse transcriptase L100I mutant assessed as inhibition of viral replication; format: functional, organism-based; conditions: Human immunodeficiency virus 1

Which IC95 [1] does the source give for N#Cc1cc(Cl)cc(Oc2cc(OCc3noc4nc(N)ccc34)ccc2Cl)c1 here?
Its IC95 is 0.278 µM.

And the Vd [2]?
The Vd was 44.7 L/kg.

What about the AUC (Rattus norvegicus) of the same molecule?
Its AUC is 0.8 µM.

And the IC95 [3]?
The IC95 was 0.034 µM.

And the IC95 [4]?
Its IC95 is 0.034 µM.

And the Ki [5]?
The Ki was 0.0003 µM.

What about the clearance [6] of the same molecule?
The clearance was 5.6 L/h/kg.

And the IC95 [7]?
The IC95 was 0.093 µM.

And the IC95 [8]?
Its IC95 is 0.011 µM.

And the half-life [9]?
The half-life was 5.8 h.

And the Ki [10]?
Its Ki is 0.0004 µM.

Which results are given for N#Cc1cc(Cl)cc(Oc2cc(OCc3noc4ncccc34)ccc2Cl)c1?
IC95 [1]: 0.278 µM; IC95 [3]: 0.103 µM; IC95 [4]: 0.103 µM; Ki [5]: 0.0016 µM; IC95 [7]: 0.093 µM; IC95 [8]: 0.019 µM; Ki [10]: 0.0021 µM

With N#Cc1cc(Cl)cc(Oc2cc(OCc3n[nH]c4ncccc34)cc(F)c2Cl)c1 as the molecule, how does the IC95 [1] read?
The IC95 was 0.093 µM.

And the IC95 [3]?
Its IC95 is 0.059 µM.

What about the IC95 [4] of the same molecule?
Its IC95 is 0.011 µM.

And the Ki [5]?
The Ki was 0.0005 µM.

What about the IC95 [7] of the same molecule?
The IC95 was 0.031 µM.

And the IC95 [8]?
Its IC95 is 0.016 µM.

What about the Ki [10] of the same molecule?
Its Ki is 0.0009 µM.

Which results are given for N#Cc1cc(Cl)cc(Oc2ccc(Cl)c(OCc3n[nH]c4ncccc34)c2)c1?
IC95 [3]: > 8.3 µM; IC95 [4]: > 8.3 µM; Ki [5]: 0.017 µM; IC95 [8]: > 8.3 µM; Ki [10]: 0.14 µM

What does the source list for O=C1Nc2ccc(Cl)cc2[C@@](C#CC2CC2)(C(F)(F)F)O1 [EFAVIRENZ]?
fold change (FC) [11]: 42; fold change (FC) [12]: >454; IC50 [13]: > 0.5 µM; IC50 [14]: 0.0174 µM; fold change (FC) [15]: 306.2; IC50 [16]: 0.106 µM; fold change (FC) [17]: >454; IC50 [18]: 0.115 µM; IC50 [19]: 0.0278 µM; IC50 [20]: 0.008 µM; IC50 [21]: 0.153 µM; fold change (FC) [22]: 213; fold change (FC) [23]: >454; fold change (FC) [24]: 55.6; fold change (FC) [25]: 16; IC50 [26]: 0.124 µM; IC50 [27]: 0.0077 µM; IC50 [28]: > 0.5 µM; fold change (FC) [29]: 33.6; fold change (FC) [30]: 15.4; fold change (FC) [31]: 34.8; fold change (FC) [32]: 2.2; fold change (FC) [33]: 248.6; IC50 [34]: 0.141 µM; IC50 [35]: 0.0036 µM; IC50 [36]: 0.0168 µM; IC50 [37]: > 0.5 µM; fold change (FC) [38]: 229; fold change (FC) [39]: 7.2; IC50 [40]: 0.0011 µM; fold change (FC) [41]: 281.4; IC50 [42]: 0.0005 µM; fold change (FC) [43]: 1; IC50 [44]: 0.021 µM
